Experimental data as given in ChEMBL document CHEMBL1140861, “Short antisense oligonucleotides with novel 2'-4' conformationaly restricted nucleoside analogues show improved potency without increased toxicity in animals” (J Med Chem, 2009).
Active and inactive are the calls of the source. The calls are words filed in the database; no cut-off is given here.

Key:
Mus musculus [1] = test: Reduction of PTEN mRNA level in ip dosed BALB/c mouse liver administered twice a week for 3 weeks measured after 72 hrs of last dose; format: functional
Outline: (§1)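 Male Balb/c mice, 6 weeks old, dosed ip twice weekly for 3 weeks at 0.5, 1.5, 4.7 and 15 mg/kg (two ASOs) or 0.7, 2.3, 7.2 and 23 mg/kg (MOE control); sacrificed 72 h after last dose; ALT, liver PTEN mRNA, liver and spleen weights and body weight gain assessed; ED50 derived; errors as sd.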

Mus musculus [2] = test: Toxicity in BALB/c mouse assessed as reduction in body weight at 0.5 mg/kg, ip administered twice a week for 3 weeks measured after 72 hrs of last dose; format: organism-based; set-up: dose 0.5 mg/kg, route intraperitoneal; conditions: in vivo; outline: as §1
Mus musculus [3] = test: Hepatotoxicity in BALB/c mouse assessed as increase in liver ALT level at 0.5 mg/kg, ip administered twice a week for 3 weeks measured after 72 hrs of last dose; format: toxicity, organism-based; set-up: dose 0.5 mg/kg, route intraperitoneal; conditions: in vivo; outline: as §1
Mus musculus [4] = test: Toxicity in BALB/c mouse assessed as reduction in body weight at 1.5 mg/kg, ip administered twice a week for 3 weeks measured after 72 hrs of last dose; format: organism-based; set-up: dose 1.5 mg/kg, route intraperitoneal; conditions: in vivo; outline: as §1
Mus musculus [5] = test: Toxicity in BALB/c mouse assessed as reduction in body weight at 4.7 mg/kg, ip administered twice a week for 3 weeks measured after 72 hrs of last dose; format: organism-based; set-up: dose 4.7 mg/kg, route intraperitoneal; conditions: in vivo; outline: as §1
Mus musculus [6] = test: Hepatotoxicity in BALB/c mouse assessed as increase in liver ALT level at 1.5 mg/kg, ip administered twice a week for 3 weeks measured after 72 hrs of last dose; format: toxicity, organism-based; set-up: dose 1.5 mg/kg, route intraperitoneal; conditions: in vivo; outline: as §1
Mus musculus [7] = test: Toxicity in BALB/c mouse assessed as reduction in body weight at 15 mg/kg, ip administered twice a week for 3 weeks measured after 72 hrs of last dose; format: organism-based; set-up: dose 15 mg/kg, route intraperitoneal; conditions: in vivo; outline: as §1
Mus musculus [8] = test: Hepatotoxicity in BALB/c mouse assessed as increase in liver ALT level at 7.2 mg/kg, ip administered twice a week for 3 weeks measured after 72 hrs of last dose; format: toxicity, organism-based; set-up: dose 7.2 mg/kg, route intraperitoneal; conditions: in vivo; outline: as §1
Mus musculus [9] = test: Hepatotoxicity in BALB/c mouse assessed as increase in liver ALT level at 0.7 mg/kg, ip administered twice a week for 3 weeks measured after 72 hrs of last dose; format: toxicity, organism-based; set-up: dose 0.7 mg/kg, route intraperitoneal; conditions: in vivo; outline: as §1
Mus musculus [10] = test: Reduction of PTEN mRNA level in BALB/c mouse liver at 37 mg/kg, ip after 72 hrs; format: functional, organism-based; set-up: dose 37 mg/kg
Mus musculus [11] = test: Hepatotoxicity in BALB/c mouse assessed as increase in liver ALT level at 2.3 mg/kg, ip administered twice a week for 3 weeks measured after 72 hrs of last dose; format: toxicity, organism-based; set-up: dose 2.3 mg/kg, route intraperitoneal; conditions: in vivo; outline: as §1
bEND = test: Reduction in mouse PTEN mRNA level expressed in mouse bEND cells; format: functional, cell-based
Outline: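 bEND mouse brain endothelial cells transfected with ASO using lipofectin; PTEN mRNA reduction measured over a dose range; IC50 taken from dose-response curves.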

Mus musculus [12] = test: Hepatotoxicity in BALB/c mouse assessed as increase in liver ALT level at 23 mg/kg, ip administered twice a week for 3 weeks measured after 72 hrs of last dose; format: toxicity, organism-based; set-up: dose 23 mg/kg, route intraperitoneal; conditions: in vivo; outline: as §1
Mus musculus [13] = test: Hepatotoxicity in BALB/c mouse assessed as increase in liver ALT level at 4.7 mg/kg, ip administered twice a week for 3 weeks measured after 72 hrs of last dose; format: toxicity, organism-based; set-up: dose 4.7 mg/kg, route intraperitoneal; conditions: in vivo; outline: as §1
Mus musculus [14] = test: Reduction of PTEN mRNA level in ip dosed BALB/c mouse liver after 72 hrs; format: functional
Mus musculus [15] = test: Hepatotoxicity in BALB/c mouse assessed as increase in liver ALT level at 15 mg/kg, ip administered twice a week for 3 weeks measured after 72 hrs of last dose; format: toxicity, organism-based; set-up: dose 15 mg/kg, route intraperitoneal; conditions: in vivo; outline: as §1
Mus musculus [16] = test: Reduction of PTEN level in ip dosed BALB/c mouse liver at 37 mg/kg by Western blot analysis; format: functional, organism-based; set-up: dose 37 mg/kg
Mus musculus [17] = test: Hepatotoxicity in BALB/c mouse assessed as increase in liver ALT level at 60 mg/kg, ip after 72 hrs; format: toxicity, organism-based; set-up: dose 60 mg/kg, route intraperitoneal; conditions: in vivo
Mus musculus [18] = species on record: Mus musculus; test: Binding affinity to mouse PTEN mRNA assessed as melting temperature
Outline: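 Tm of ASO–RNA duplex, i.e. melting temperature of the ASO hybridised to its complementary RNA.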

Mus musculus [19] = test: Reduction of PTEN mRNA level in BALB/c mouse liver at 60 mg/kg, ip after 72 hrs; format: functional, organism-based; set-up: dose 60 mg/kg

COCCO[C@@H]1[C@H](O)[C@@H](COP(O)(=S)O[C@H]2[C@@H](OCCOC)[C@H](n3cc(C)c(=O)[nH]c3=O)O[C@@H]2COP(O)(=S)O[C@H]2[C@@H](OCCOC)[C@H](n3cnc4c(=O)[nH]c(N)nc43)O[C@@H]2COP(O)(=S)O[C@H]2[C@@H](OCCOC)[C@H](n3cc(C)c(N)nc3=O)O[C@@H]2COP(O)(=S)O[C@H]2[C@@H](OCCOC)[C@H](n3cc(C)c(=O)[nH]c3=O)O[C@@H]2COP(O)(=S)O[C@H]2[C@@H](O)[C@H](n3cnc4c(N)ncnc43)O[C@@H]2COP(O)(=S)O[C@H]2[C@@H](O)[C@H](n3cnc4c(=O)[nH]c(N)nc43)O[C@@H]2COP(O)(=S)O[C@H]2[C@@H](O)[C@H](n3cc(C)c(N)nc3=O)O[C@@H]2COP(O)(=S)O[C@H]2[C@@H](O)[C@H](n3cc(C)c(N)nc3=O)O[C@@H]2COP(O)(=S)O[C@H]2C[C@H](n3cc(C)c(=O)[nH]c3=O)O[C@@H]2COP(O)(=S)O[C@H]2[C@@H](O)[C@H](n3cc(C)c(N)nc3=O)O[C@@H]2COP(O)(=S)O[C@H]2C[C@H](n3cc(C)c(=O)[nH]c3=O)O[C@@H]2COP(O)(=S)O[C@H]2[C@@H](O)[C@H](n3cnc4c(=O)[nH]c(N)nc43)O[C@@H]2COP(O)(=S)O[C@H]2[C@@H](O)[C@H](n3cnc4c(=O)[nH]c(N)nc43)O[C@@H]2COP(O)(=S)O[C@H]2[C@@H](O)[C@H](n3cnc4c(N)ncnc43)O[C@@H]2COP(O)(=S)O[C@H]2[C@@H](OCCOC)[C@H](n3cc(C)c(=O)[nH]c3=O)O[C@@H]2COP(O)(=S)O[C@H]2[C@@H](OCCOC)[C@H](n3cc(C)c(=O)[nH]c3=O)O[C@@H]2COP(O)(=S)O[C@H]2[C@@H](OCCOC)[C@H](n3cc(C)c(=O)[nH]c3=O)O[C@@H]2COP(O)(=S)O[C@H]2[C@@H](OCCOC)[C@H](n3cnc4c(=O)[nH]c(N)nc43)O[C@@H]2COP(O)(=S)O[C@H]2[C@@H](OCCOC)[C@H](n3cnc4c(N)ncnc43)O[C@@H]2CO)O[C@H]1n1cc(C)c(N)nc1=O (stereo not given in full) was tested, and the ED50 (Mus musculus [1]) was 9.5 mg/kg, the Activity (Mus musculus [2]) was “Non-toxic” and the Activity (Mus musculus [3]) was “Non-toxic”. For the same compound, the Activity (Mus musculus [4]) was “Non-toxic”, the Activity (Mus musculus [5]) was “Non-toxic” and the Activity (Mus musculus [6]) was “Non-toxic”. The Activity (Mus musculus [7]) was “Non-toxic”, the Activity (Mus musculus [8]) was “Non-toxic” and the Activity (Mus musculus [9]) was “Non-toxic”. For the same compound, the Activity (Mus musculus [10]) was “Active”, the Activity (Mus musculus [11]) was “Non-toxic” and the IC50 (bEND) was 6.2 nM. The Activity (Mus musculus [12]) was “Non-toxic”, the Activity (Mus musculus [13]) was “Non-toxic” and the ED50 (Mus musculus [14]) was 36 mg/kg. The Activity (Mus musculus [15]) was “Non-toxic”, the Activity (Mus musculus [16]) was “Active” and the Activity (Mus musculus [17]) was “Non-toxic”. For the same compound, the Tm (Mus musculus [18]) was 67.9 °C and the Activity (Mus musculus [19]) was “Active”.
